Assay results: ChEMBL document CHEMBL1123062, “Relationship between structure and antineoplastic activity of (arylsulfonyl)hydrazones of 4-pyridinecarboxaldehyde” (1985)

How the values were obtained:
[1] = Compound was evaluated for antitumor activity in mice (control group) bearing sarcoma 180 ascites cells and average survival time; type: functional, Mus musculus
In short: (§1)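 Ascites forms of Sarcoma 180 or P388 leukemia carried in CDF-1 mice. Recipients were implanted from donors with 7-day tumor growth. Compound given once daily for six consecutive days starting 24 h after implantation, with a tested range of 50–200 mg/kg per day. Hydrochloride salt solutions were adjusted to pH 6.5–7.0. Survival time was averaged, days ± SE. Body weight was tracked as a toxicity indicator.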

Mus musculus [2] = species on record: Mus musculus; assay: Ratio of average survival time of treated to control mice bearing sarcoma 180 ascites cells; type: functional
In short: (§2)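 In CDF-1 mice bearing ascitic P388 leukemia or Sarcoma 180 from 7-day donors, dosing ran once daily for six days from 24 h post-implant (range 50–200 mg/kg/day; HCl salts adjusted to pH 6.5–7.0). % T/C was the average survival time of treated over control animals × 100, reported at the maximum effective daily dose.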

P388 [3] = assay: Compound was evaluated for antitumor activity in mice bearing P388 leukemic cells and average survival time; type: functional, Mus musculus; in short: as §1
P388 [4] = assay: Compound was evaluated for antitumor activity in mice bearing P388 leukemic cells, and average change in body weight from onset to the termination of therapy; type: functional, Mus musculus
In short: (§3)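 Ascitic Sarcoma 180 or P388 leukemia carried in CDF-1 mice; recipients transplanted from donors bearing 7-day tumors. Compound given once daily for six consecutive days from 24 h after implantation, over 50–200 mg/kg per day; hydrochloride salt solutions adjusted to pH 6.5–7.0. Mice weighed; % body-weight change onset to end of therapy taken as host toxicity; maximum effective daily dose reported from survival prolongation.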

P388 [5] = assay: Maximum effective daily dose required to inhibit the tumors of P388 leukemia; type: functional, Mus musculus; in short: as §3
[6] = Compound was evaluated for antitumor activity in mice bearing sarcoma 180 ascites cells and average survival time; type: functional, Mus musculus; in short: as §1
P388 [7] = assay: Compound was evaluated for antitumor activity in mice (control group) bearing P388 leukemic cells and average survival time; type: functional, Mus musculus; in short: as §1
Mus musculus [8] = species on record: Mus musculus; assay: Ratio of average survival time of treated to control mice bearing P388 leukemia; type: functional; in short: as §2
[9] = Maximum effective daily dose required to inhibit the tumors of sarcoma 180 ascites cells; type: functional, Mus musculus; in short: as §3
Mus musculus [10] = species on record: Mus musculus; assay: Average change in body weight from onset to the termination of drug therapy in mice bearing sarcoma 180 ascites cells; type: functional; in short: as §3
P388 [11] = assay: Compound was evaluated for antitumor activity in mice (control group) bearing P388 leukemic cells from average survival time; type: functional, Mus musculus; in short: as §1
[12] = Compound was evaluated for antitumor activity in mice bearing sarcoma 180 ascites cells from average survival time; type: functional, Mus musculus; in short: as §1
P388 [13] = assay: Compound was evaluated for antitumor activity in mice bearing P388 leukemic cells from average survival time; type: functional, Mus musculus; in short: as §1
[14] = Compound was evaluated for antitumor activity in mice (control group) bearing sarcoma 180 ascites cells from average survival time; type: functional, Mus musculus; in short: as §1
P388 [15] = assay: Compound was evaluated for antitumor activity in mice bearing P388 leukemic cells, and average change in body weight from onset to the termination of drug therapy; type: functional, Mus musculus; in short: as §3
P388 [16] = assay: Compound was evaluated for average change in body weight from onset to the termination of drug therapy in mice bearing P388 leukemic cells; type: functional, Mus musculus; in short: as §3
[17] = Compound was evaluated for average change in body weight from onset to the termination of drug therapy in mice bearing sarcoma 180 ascites cells; type: functional, Mus musculus; in short: as §3

SMILES | Time [1] [days] | T/C (Mus musculus [2]) [%] | Time (P388 [3]) [days] | Weight change (P388 [4]) [%] | Dose (P388 [5]) [mg/kg] | Time [6] [days] | Time (P388 [7]) [days] | T/C (Mus musculus [8]) [%] | Dose [9] [mg/kg] | Weight change (Mus musculus [10]) [%] | Time (P388 [11]) [days] | Time [12] [days] | Time (P388 [13]) [days] | Time [14] [days] | Weight change (P388 [15]) [%] | Weight change (P388 [16]) [%] | Change of weight [17] [%]
Cl.O=[N+]([O-])c1ccc(S(=O)(=O)N/N=C/c2ccncc2)cc1 | 11.4 | 328 | 17.6 | -7.5 | 200 | 37.4 | 13.8 | 128 | 75 | -8.1 | – | – | – | – | – | – | –
COc1ccc(S(=O)(=O)N/N=C/c2ccncc2)cc1OC.Cl | – | 278 | – | – | 100 | – | – | 119 | 200 | -9.1 | 14.8 | 32.8 | 17.6 | 11.8 | -3 | – | –
COc1ccc(S(=O)(=O)N/N=C/c2ccncc2)cc1.Cl | 14.2 | 218 | 18 | – | 150 | 31 | 14.6 | 123 | 100 | -10.7 | – | – | – | – | – | 0.7 | –
Cc1cc(C)c(S(=O)(=O)N/N=C/c2ccc([N+](=O)[O-])cc2)c(C)c1.Cl | 11.4 | 231 | – | – | 150 | 26.4 | – | 121 | 100 | -10.2 | 14.2 | – | 17.2 | – | – | -3.5 | –
COc1ccc(S(=O)(=O)N/N=C/c2ccc([N+](=O)[O-])cc2)cc1.Cl | 15 | 159 | 14.6 | – | 200 | 23.8 | 14.8 | 99 | 100 | -19 | – | – | – | – | – | -5.7 | –
Cc1ccc(S(=O)(=O)N/N=C/c2ccncc2)cc1 | – | 222 | – | – | – | – | – | – | 100 | -16.7 | – | 32.4 | – | 14.6 | – | – | –
CC(=O)Nc1ccc(S(=O)(=O)N/N=C/c2ccncc2)cc1.Cl | – | 288 | – | -3.1 | 150 | – | – | 121 | 150 | -5.2 | 14.6 | 34 | 17.6 | 11.8 | – | – | –
C/C(=N\NS(=O)(=O)c1c(C)cc(C)cc1C)c1ccncc1 | – | 123 | – | – | – | – | – | – | 100 | – | – | 20.6 | – | 16.8 | – | – | 3.2
Cc1ccc(S(=O)(=O)N/N=C/c2ccc([N+](=O)[O-])cc2)cc1.Cl | – | 197 | – | – | 200 | – | – | 107 | 100 | -17.4 | 14.2 | 29.6 | 15.2 | 15 | – | -3 | –
CC(C)c1cc(C(C)C)c(S(=O)(=O)N/N=C/c2ccncc2)c(C(C)C)c1.Cl | 11.8 | 262 | 17 | -0.9 | 200 | 31 | 13.8 | 123 | 200 | -3.1 | – | – | – | – | – | – | –
Cl.O=[N+]([O-])c1ccc(/C=N/NS(=O)(=O)c2ccccc2)cc1 | 11.4 | 182 | 14.8 | -0.1 | 150 | 20.8 | 14.2 | 104 | 150 | -12.1 | – | – | – | – | – | – | –
Cl.O=S(=O)(N/N=C/c1ccncc1)c1ccccc1 | 14.2 | 225 | – | – | 150 | 32 | – | 123 | 100 | -8.6 | 14.6 | – | 18 | – | – | -3.1 | –
Cl.O=S(=O)(N/N=C/c1ccncc1)c1ccc(Cl)cc1 | – | 242 | – | -5.4 | 200 | – | – | 112 | 150 | -5.4 | 14.8 | 28.6 | 16.6 | 11.8 | – | – | –
O=[N+]([O-])c1ccc(/C=N/NS(=O)(=O)c2ccc(Cl)cc2)cc1 | 15 | 189 | 15.2 | – | 200 | 28.4 | 14.2 | 107 | 100 | -16 | – | – | – | – | – | -2.4 | –
Cc1cc(C)c(S(=O)(=O)N/N=C/c2ccncc2)c(C)c1.Cl | 14.2 | 239 | 18.8 | – | 100 | 34 | 14.6 | 129 | 50 | -8.4 | – | – | – | – | – | -2.2 | –
CN(/N=C/c1ccncc1)S(=O)(=O)c1ccc(Cl)cc1.Cl | – | 110 | – | – | – | – | – | – | 100 | -4.2 | – | 16 | – | 14.6 | – | – | –
Cc1ccc(S(=O)(=O)N/N=C/c2ccncc2)cc1.Cl | 14.6 | 249 | 17.2 | -7.6 | 150 | 36.4 | 14.6 | 118 | 100 | -14.5 | – | – | – | – | – | – | –
